Key:
[1] = molecular target: T1, E-selectin (Homo sapiens) (UniProt P16581); experiment: In vitro inhibitory potency compared to PMA induced Selectin E expression in human endothelial cells (ELISA assay) at 1 uM; format: cell-based; conditions: Endothelial cell
T1 sequence (whole entry): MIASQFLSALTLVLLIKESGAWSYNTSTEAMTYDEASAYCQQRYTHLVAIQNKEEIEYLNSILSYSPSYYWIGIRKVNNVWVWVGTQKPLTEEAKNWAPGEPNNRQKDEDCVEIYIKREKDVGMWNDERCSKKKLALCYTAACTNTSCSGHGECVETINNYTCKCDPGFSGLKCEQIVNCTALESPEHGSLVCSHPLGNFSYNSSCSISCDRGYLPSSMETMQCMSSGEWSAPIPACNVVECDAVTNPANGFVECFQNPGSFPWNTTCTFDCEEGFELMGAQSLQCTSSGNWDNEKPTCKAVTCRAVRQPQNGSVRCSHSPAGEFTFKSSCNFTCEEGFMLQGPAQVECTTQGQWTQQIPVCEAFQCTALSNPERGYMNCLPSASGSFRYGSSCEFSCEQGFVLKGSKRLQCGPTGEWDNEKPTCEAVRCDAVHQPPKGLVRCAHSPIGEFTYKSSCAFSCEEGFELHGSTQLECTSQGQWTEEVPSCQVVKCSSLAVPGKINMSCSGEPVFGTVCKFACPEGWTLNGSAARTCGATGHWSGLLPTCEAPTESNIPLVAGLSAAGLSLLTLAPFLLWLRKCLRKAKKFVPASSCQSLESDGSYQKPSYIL
In short: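 HUVEC whole-cell ELISA with PMA substituted for TNFα as inducer. Compound preincubated 24 h at 37 °C, then 6 h induction at 37 °C. E-selectin detected with mouse monoclonal antibody and HRP anti-mouse IgG, OPD development, A490. Value given as percent inhibition at a single concentration of 1 µM.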

[2] = molecular target: T2, Intercellular adhesion molecule 1 (Homo sapiens, UniProt P05362); experiment: In vitro inhibitory potency compared to IL1-beta induced Intercellular adhesion molecule-1 expression in human endothelial cells (ELISA assay); format: cell-based, Endothelial cell
In short: (§1)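 Primary HUVECs plated at 5 × 10^4 cells/mL in EBM/2% FBS with growth supplements; next day compound added, 24 h at 37 °C, then IL-1β substituted for TNFα as inducer, 6 h at 37 °C. Cell ELISA: mouse monoclonal anti-ICAM-1 or anti-E-selectin (ELAM-1) overnight at 4 °C, HRP donkey anti-mouse IgG, OPD, absorbance 490 nm.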

E-selectin [3] = molecular target: T3, E-selectin (Homo sapiens, UniProt P16581); experiment: In vitro inhibitory potency compared to TNF-alpha induced Selectin E expression in human endothelial cells (ELISA assay); format: cell-based, Endothelial cell
T3 sequence (P16581 whole entry): T1 sequence (whole entry)
In short: (§2)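 Whole-cell ELISA on primary HUVECs plated at 5 × 10^4 cells/mL in EBM/2% FBS with growth supplements. Compound preincubated 24 h at 37 °C, then inducer added (TNFα at 5 ng/mL final, or IL-1β or PMA in its place) for 6 h at 37 °C. Mouse monoclonal anti-E-selectin, anti-ICAM-1 or anti-VCAM-1 was applied overnight at 4 °C, then HRP anti-mouse IgG. Detection with OPD, A490. Triplicate assays.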

[4] = molecular target: T4, Vascular cell adhesion protein 1 (Homo sapiens) (UniProt P19320); conditions: Endothelial cell
T4 sequence (whole entry): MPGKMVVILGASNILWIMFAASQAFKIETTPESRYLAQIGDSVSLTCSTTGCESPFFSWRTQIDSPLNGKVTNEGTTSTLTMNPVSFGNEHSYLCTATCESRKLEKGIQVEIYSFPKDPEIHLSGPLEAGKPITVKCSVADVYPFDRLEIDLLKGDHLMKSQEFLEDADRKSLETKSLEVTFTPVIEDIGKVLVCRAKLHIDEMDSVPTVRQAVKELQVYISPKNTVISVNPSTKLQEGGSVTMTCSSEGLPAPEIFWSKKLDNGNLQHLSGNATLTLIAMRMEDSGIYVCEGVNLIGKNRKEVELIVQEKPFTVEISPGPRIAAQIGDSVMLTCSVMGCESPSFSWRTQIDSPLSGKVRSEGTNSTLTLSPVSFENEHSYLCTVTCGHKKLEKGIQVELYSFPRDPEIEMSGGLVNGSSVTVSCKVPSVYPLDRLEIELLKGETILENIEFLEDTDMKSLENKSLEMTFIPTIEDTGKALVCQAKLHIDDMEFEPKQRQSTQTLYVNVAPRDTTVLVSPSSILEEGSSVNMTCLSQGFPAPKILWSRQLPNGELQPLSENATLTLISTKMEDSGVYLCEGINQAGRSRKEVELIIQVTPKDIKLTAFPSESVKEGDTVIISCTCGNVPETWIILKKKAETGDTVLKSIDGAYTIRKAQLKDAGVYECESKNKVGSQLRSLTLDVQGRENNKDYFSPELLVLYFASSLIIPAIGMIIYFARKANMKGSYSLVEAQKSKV

[5] = Inhibition of selectin E in human endothelial cells; conditions: endothelial cell
[6] = molecular target: T2, Intercellular adhesion molecule 1; experiment: In vitro inhibitory potency compared to TNF-alpha induced Intercellular adhesion molecule-1 expression in human endothelial cells (ELISA assay); format: cell-based, Endothelial cell
In short: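 Primary HUVECs plated at 5 × 10^4 cells/mL in EBM/2% FBS with growth supplements; next day compound added, 24 h at 37 °C, then TNFα to 5 ng/mL final, 6 h at 37 °C. Cell ELISA: mouse monoclonal anti-ICAM-1 overnight at 4 °C, HRP donkey anti-mouse IgG, OPD, absorbance 490 nm; triplicate assay.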

E-selectin [7] = molecular target: T3, E-selectin; experiment: In vitro inhibitory potency compared to IL1-beta induced Selectin E expression in human endothelial cells (ELISA assay); format: cell-based, Endothelial cell; in short: as §1
[8] = molecular target: T2, Intercellular adhesion molecule 1; experiment: In vitro inhibitory potency compared to PMA induced Intercellular adhesion molecule-1 expression in human endothelial cells (ELISA assay); format: cell-based, Endothelial cell
In short: (§3)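 Primary HUVECs seeded at 5 × 10^4 cells/mL in EBM/2% FBS with EGF, bovine brain extract and gentamicin. Compound added next day for 24 h at 37 °C, then inducer (IL-1β or PMA, level not stated) for 6 h at 37 °C. Whole-cell ELISA used mouse monoclonal anti-ICAM-1 or anti-VCAM-1, HRP donkey anti-mouse IgG and OPD, read at 490 nm. Run in triplicate.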

[9] = Toxicity in HUVEC cell lysates; format: cell-based, Lysate; conditions: human
In short: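 Primary HUVECs were plated at 5 × 10^4 cells/mL in EBM/2% FBS with human EGF, bovine brain extract and gentamicin. The next day, compounds were added, at up to 100 µM. TNFα was then added as in the cell ELISA. About 24 h after compound addition, MTS reagent was added, cells were incubated a further 2 h at 37 °C, and absorbance was read at 490 nm.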

[10] = Inhibition of intercellular adhesion molecule-1 (ICAM1) in human endothelial cells; conditions: endothelial cell
[11] = molecular target: T2, Intercellular adhesion molecule 1; experiment: In vitro inhibitory potency compared to TNF-alpha induced Intercellular adhesion molecule-1 in human endothelial cells (ELISA assay); format: cell-based, Endothelial cell
In short: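 Primary HUVECs seeded at 5 × 10^4 cells/mL in EBM/2% FBS with supplements. After 24 h of compound at 37 °C, TNFα was added to 5 ng/mL final for 6 h at 37 °C. Cell-surface ICAM-1 was detected with a mouse monoclonal antibody, then HRP anti-mouse IgG and OPD, with absorbance at 490 nm. Triplicate determinations.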

E-selectin [12] = molecular target: T3, E-selectin; experiment: Inhibition of selectin E in human endothelial cells; format: cell-based, Endothelial cell; in short: as §2
[13] = molecular target: T2, Intercellular adhesion molecule 1; experiment: In vitro inhibitory potency compared to PMA induced Intercellular adhesion molecule-1 in human endothelial cells (ELISA assay); format: cell-based, Endothelial cell; in short: as §2
E-selectin [14] = molecular target: T3, E-selectin; experiment: In vitro inhibitory potency compared to TNF-alpha induced Selectin E in human endothelial cells (ELISA assay); format: cell-based, Endothelial cell; in short: as §2
[15] = molecular target: T2, Intercellular adhesion molecule 1; experiment: In vitro inhibitory potency compared to IL1-beta induced Intercellular adhesion molecule-1 in human endothelial cells (ELISA assay); format: cell-based, Endothelial cell; in short: as §3
[16] = molecular target: T2, Intercellular adhesion molecule 1; experiment: Inhibition of intercellular adhesion molecule-1 (ICAM1) in human endothelial cells; format: cell-based, Endothelial cell; in short: as §2
E-selectin [17] = molecular target: T3, E-selectin; experiment: In vitro inhibitory potency compared to IL1-beta induced Selectin E in human endothelial cells (ELISA assay); format: cell-based, Endothelial cell; in short: as §2

T2 sequence (P05362 whole entry): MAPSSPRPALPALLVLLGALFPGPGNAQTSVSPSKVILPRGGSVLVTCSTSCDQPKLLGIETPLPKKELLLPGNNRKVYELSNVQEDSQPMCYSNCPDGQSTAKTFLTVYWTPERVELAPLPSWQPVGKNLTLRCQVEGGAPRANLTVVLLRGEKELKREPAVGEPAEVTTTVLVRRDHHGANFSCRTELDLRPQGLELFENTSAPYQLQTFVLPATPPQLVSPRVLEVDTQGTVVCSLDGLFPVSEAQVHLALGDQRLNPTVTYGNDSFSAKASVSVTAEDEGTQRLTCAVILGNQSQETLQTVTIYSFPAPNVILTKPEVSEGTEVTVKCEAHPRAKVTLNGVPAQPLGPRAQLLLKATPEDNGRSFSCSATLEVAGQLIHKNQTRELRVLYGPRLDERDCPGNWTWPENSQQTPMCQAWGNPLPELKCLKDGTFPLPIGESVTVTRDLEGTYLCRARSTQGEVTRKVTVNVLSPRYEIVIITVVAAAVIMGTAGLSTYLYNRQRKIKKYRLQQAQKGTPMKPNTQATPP

Structure (SMILES)	inhibition [1]	IC50 [2]	IC50 (E-selectin [3])	Inhibition at 1uM [4]	IC50 [5]	IC50 [6]	IC50 (E-selectin [7])	IC50 [8]	IC50 [9]	IC50 [10]	IC50 [11]	IC50 (E-selectin [12])	IC50 [13]	IC50 (E-selectin [14])	IC50 [15]	IC50 [16]	IC50 (E-selectin [17])
Cc1ccc(Sc2cncc3sc(C(N)=O)cc23)cc1	44%	0.01 µM	0.015 µM	45%	0.02 µM	0.015 µM	0.025 µM	0.03 µM	152 µM	0.025 µM	–	–	–	–	–	–	–
CNC(=O)c1cc2c(Oc3ccc(COCCOCCOC)cc3)cncc2s1	46%	–	–	–	–	–	–	–	–	–	0.005 µM	0.006 µM	0.005 µM	0.004 µM	0.002 µM	0.005 µM	0.005 µM
